The values that follow come from ChEMBL document CHEMBL1177728, “Discovery and optimization of boronic acid based inhibitors of autotaxin” (J Med Chem, 2010).

Where only a bound is given, the exact number is not on record here.

Assay [1] has as its target T1, Autotaxin (Homo sapiens, UniProt Q13822). The assay can be described thus: Inhibition of 6x-histidine-tagged human recombinant ATX expressed in HEK293 cells at 5 uM by CPF assay. The class given is cell-based. In outline: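 FRET substrate CPF4 at 2 μM with purified His-tagged ATX (~40 nM), run as the bis-pNPP format (pH 7.8 Tris-buffered saline, BSA-FAF, 3 h at room temperature). Fluorescence excited at 355 nm, emission 460 and 520 nm. Inhibitor at 5 μM final.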

The target of assay [2] is T1, Autotaxin. The assay can be described thus: Inhibition of 6x-histidine-tagged human recombinant ATX expressed in HEK293 cells using bisP-nitrophenyl phosphate as a substrate at 5 uM. The class given is cell-based. In outline:
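bis-pNPP hydrolysis by purified His-tagged ATX (~40 nM) in Tris-buffered saline pH 7.8 with fatty-acid-free BSA 0.2 mg/mL. Bis-pNPP added as 2 mM stock, 3 h at room temperature. p-Nitrophenol read at 405 nm, corrected by 0 h absorbance. IC50 from 10 concentrations (0.025–100 μM); inhibition at 5 μM final; three independent experiments.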

Assay [3] concerns the target T1, Autotaxin. The assay can be described thus: Inhibition of 6x-histidine-tagged human recombinant ATX expressed in HEK293 cells using bisP-nitrophenyl phosphate as a substrate. The class given is cell-based. As to conditions: read-out: IC50.
Assay [4] concerns the target T1, Autotaxin. The assay can be described thus: Inhibition of 6x-histidine-tagged human recombinant ATX expressed in HEK293 cells assessed as lysophosphatidulcholine release. Type of assay: cell-based. The method in brief:
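LPC (18:1) choline release: ATX (~40 nM) secreted by transfected HEK293 cells into serum-free medium, TALON-purified, in 50 mM Tris-HCl pH 7.4 with 0.01% Triton X-100. Substrate added as 80 μM LPC with 10 mM MgCl2 and CaCl2, 3 h at 37 C.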

The target in assay [5] is T1, Autotaxin. The assay can be described thus: Inhibition of 6x-histidine-tagged human recombinant ATX expressed in HEK293 cells assessed as lysophosphatidulcholine release at 5 uM. The class given is cell-based. In outline: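 LPC (18:1) choline release: ATX (~40 nM) secreted by transfected HEK293 cells into serum-free medium, TALON-purified, in 50 mM Tris-HCl pH 7.4 with 0.01% Triton X-100. Substrate added as 80 μM LPC with 10 mM MgCl2 and CaCl2, 3 h at 37 C. Choline read at 405 nm by choline oxidase/HRP/ABTS with compound-absorbance correction. IC50 over 10 concentrations (0.01–30 μM); inhibition at 5 μM final.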

In assay [6] the target is T1, Autotaxin. The assay can be described thus: Inhibition of 6x-histidine-tagged human recombinant ATX expressed in HEK293 cells assessed as residual enzyme activity by lysophosphatidulcholine release assay. Type of assay: cell-based. The method in brief:
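Residual activity in the LPC (18:1) choline release assay with purified His-tagged ATX (~40 nM), pH 7.4 Tris with 0.01% Triton X-100, 3 h at 37 C. Inhibitor titrated at 10 concentrations, 0.01–30 μM. Choline detected at 405 nm via choline oxidase/HRP/ABTS.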

Assay [7] addresses T1, Autotaxin. The assay can be described thus: Inhibition of 6x-histidine-tagged human recombinant ATX expressed in HEK293 cells assessed as residual activity using bisP-nitrophenyl phosphate as a substrate; values are per cent of control.

A word on the inhibition: it is how much of the control response was suppressed. In general, IC50 refers to the concentration that inhibits the measured activity by half. Turning to `CCOc1cc(/C=C2\SC(=O)N(Cc3ccccc3)C2=O)ccc1OCc1ccc(C(=O)O)cc1`, the inhibition at Autotaxin [1] stood at 89%; on Autotaxin [2], 92%. On Autotaxin [3], the IC50 turned out to be 161 nM.

For orientation: residual activity means what remains of the control signal, in per cent. As to `COc1cc(/C=C2\SC(=O)N(Cc3ccc(F)cc3)C2=O)ccc1OCc1ccc(C(=O)O)cc1`, the inhibition is 85% on Autotaxin [1], 91% at Autotaxin [2] and 55% at Autotaxin [5]. The figures for the IC50 at Autotaxin [3] and on Autotaxin [4] were 56 nM and 2500 nM, respectively. Further, the Activity at Autotaxin [6] was determined as 35%. At Autotaxin [7], the residual activity was determined as 10%.

Regarding `CCCCCCCC/C=C\CCCCCCCC(=O)OC[C@@H](O)COP(=O)(O)O`, the inhibition at Autotaxin [1] was 67%; at Autotaxin [2], 80%. Moreover, the residual activity on Autotaxin [7] was 39%.

For the compound `Cn1c(=O)n(C)c2cc(/C=C3\SC(=O)N(Cc4ccccc4)C3=O)ccc21`, the figures for the inhibition at Autotaxin [1] and at Autotaxin [2] were 55% and 75%, respectively. Besides, the IC50 on Autotaxin [3] turned out to be 111 nM.

Turning to `COc1cc(/C=C2\SC(=O)N(Cc3ccc(Cl)cc3)C2=O)ccc1OCc1ccncc1`, the values for the inhibition on Autotaxin [1] and on Autotaxin [2] were 85% and 83%, respectively. Further, at Autotaxin [3], the IC50 came to 68 nM.

As for `COc1cc(/C=C2\SC(=O)N(Cc3ccc(C(C)(C)C)cc3)C2=O)ccc1OCc1ccc(C(=O)O)cc1`, the IC50 on Autotaxin [3] turned out to be 18200 nM; on Autotaxin [4] it was 13600 nM. Besides, on Autotaxin [6], the Activity was determined as 27%. Moreover, on Autotaxin [7], the residual activity turned out to be 33%.

As for `COc1cc(/C=C2\SC(=O)N(Cc3ccc([N+](=O)[O-])cc3)C2=O)ccc1OCc1ccc(C(=O)O)cc1`, the values for the IC50 at Autotaxin [3] and at Autotaxin [4] were 442 nM and over 5000 nM, respectively. Besides, the Activity on Autotaxin [6] stood at 56%. At Autotaxin [7], the residual activity is 33%.

In the case of `COc1cc(/C=C2\SC(=O)N(Cc3ccccc3)C2=O)ccc1OCc1ccc(C(=O)O)cc1`, the IC50 came out at 248 nM on Autotaxin [3] and 2900 nM at Autotaxin [4]. Also, the Activity at Autotaxin [6] is 29%. Besides, the residual activity at Autotaxin [7] amounted to 9%.

`O=C(CSc1nc2ccc(N3C(=O)c4ccccc4C3=O)cc2s1)Nc1cccc(Cl)c1`: the figures for the inhibition at Autotaxin [1] and at Autotaxin [2] were 66% and 71%, respectively. Besides, the IC50 on Autotaxin [3] was determined as 261 nM.

Turning to `O=C(O)c1cccc(COc2ccc(/C=C3\SC(=O)N(Cc4ccc(F)cc4)C3=O)cc2)c1`, the IC50 on Autotaxin [4] amounted to 1070 nM. Further, the Activity on Autotaxin [6] is 7%.

Take `CC(C)Cc1ccc(-c2n[nH]c3c2C(c2ccc(N(C)C)cc2)C(C#N)=C(N)O3)cc1` (stereo unspecified): the inhibition on Autotaxin [1] was 77%; at Autotaxin [2] it was 87%. In addition, at Autotaxin [3], the IC50 was determined as 46 nM.

Consider `COc1cc(/C=C2\SC(=O)N(Cc3ccc(F)cc3)C2=O)ccc1OCc1cccc(C(=O)O)c1`, for which the half-inhibitory concentration (IC50) on Autotaxin [4] stood at 2050 nM. For the same compound, on Autotaxin [6], the Activity was determined as 42%.
